KCNK9 block: human KCNK9 channel inhibition | actives 1.2% (n = 310,000) | AID 488922 | Q9NPC2 | B-score at 10 µM | HEK293 KCNK9, FluxOR thallium flux fluorescence; hits give low values;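 active means ratio B-score over 3 SD below the library mean, with starting fluorescence within 5 SD of its mean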;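 further: negative B-score means less thallium flux so channel inhibition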
hERG protect: hERG (human) protection from proarrhythmic block; CHO-hERG, FluxOR thallium flux, dofetilide IC70 present; actives 0.51% (n = 310,000); AID 1511; activation (rescue from dofetilide block), less the hit threshold, % at 10 µM; Q12809;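 active means activation above the mean of controls blocked by dofetilide plus 5 SD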;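 further: thallium influx through hERG after potassium depolarization seen as dye fluorescence rise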
KCNQ1 act: potentiators or activators of human KCNQ1 potassium channel. actives 0.35% (n = 310,000). B-score at 10 µM. CHO-K1 KCNQ1, thallium flux FluxOR fluorescence; hits give high values. AID 2648;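 active means fluorescence ratio B-score, a plate-corrected score, at least three library SD, with initial intensity B-score within 5 SD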
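Schedule – 37 °C overnight plating, 90-min dark dye load, 20-min compound pretreatment · System – stable KCNQ1 CHO-K1 line · Probe or stimulus – thallium- and potassium-containing depolarizing buffer · Measured by – kinetic FluxOR fluorescence, 10 s baseline plus 110 s post-stimulus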
Kir21 block: blocks the mouse Kir2.1 inward-rectifier potassium channel; P35561; HEK293-Kir2.1, FluxOR thallium flux fluorescence; hits give low values; B-score at 10 µM; actives 0.85% (n = 310,000);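 active means fluorescence ratio B-score at or below minus 3 SD of library scores, with starting-brightness B-score within 2 SD, cut at about -4.2 in these data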;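 further: channel flux triggered by added potassium and thallium sulfate stimulus; B-score of peak minus minimum fluorescence over baseline after thallium stimulus; more negative B-score means stronger Kir2.1 block with less thallium influx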
KCNQ1 inh: inhibitors of human KCNQ1 potassium channel; P51787; CHO-K1 KCNQ1, FluxOR thallium flux fluorescence; hits give high values; B-score at 10 µM; actives 1.3% (n = 310,000);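 active means compounds whose thallium flux B-score, printed positive for inhibition, exceeds three library SD while starting fluorescence stays within three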;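 further: channel opened by potassium depolarization with thallium stimulus after 20 min compound exposure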
KCNK3 inh: human KCNK3 channel inhibition, primary screen | actives 0.84% (n = 340,000) | CHO-KCNK3 thallium flux, FluxOR fluorescence; hits give low values | B-score at 10 µM | O14649;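 active means B-score under library mean minus 4 SD, starting fluorescence ratio at most library mean plus 5 SD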;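 further: more negative B-score means stronger inhibition of thallium flux through KCNK3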
Target sequence (O14649 whole entry, looked up): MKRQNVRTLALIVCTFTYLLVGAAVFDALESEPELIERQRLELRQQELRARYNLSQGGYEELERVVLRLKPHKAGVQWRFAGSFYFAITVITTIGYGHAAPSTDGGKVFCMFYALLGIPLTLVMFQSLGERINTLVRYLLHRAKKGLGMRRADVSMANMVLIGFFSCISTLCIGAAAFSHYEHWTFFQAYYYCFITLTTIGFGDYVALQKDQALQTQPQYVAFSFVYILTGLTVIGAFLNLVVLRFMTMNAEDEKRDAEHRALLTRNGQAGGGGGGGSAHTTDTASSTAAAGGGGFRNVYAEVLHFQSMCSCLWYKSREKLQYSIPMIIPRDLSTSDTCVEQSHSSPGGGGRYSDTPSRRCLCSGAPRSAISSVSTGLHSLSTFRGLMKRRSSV
KCNK9 block conf: human KCNK9 inhibitor confirmation; shares compounds with KCNK9 block; HEK293 KCNK9 cells, FluxOR thallium flux fluorescence; inhibition, % at 10 µM; actives 43% (n = 4,900); AID 492992;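 active means thallium signal inhibited by more than 5 SD of the compound-free buffer control wells, on both duplicate plates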;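 further: 0% = assay buffer control wells without compound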
Kir2-1 spec: mouse Kir2.1 off-target activity of KCNK9 modulators; actives 4% (n = 4,900); Kir2.1 cells, FluxOR thallium flux fluorescence; AID 492993; shares compounds with KCNK9 block; inhibition, % at 10 µM;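 active means thallium signal drop more than 5 SD beyond the mean of the no-compound control wells, seen in both duplicate plates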;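 further: signal is fluorescence rise after thallium addition divided by baseline fluorescence; plate controls were assay buffer only for no effect and full block by chlorpromazine control for full effect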
HEK293 Tl ctr: second counter-screen for KCNK9 modulators: effect in non-induced cells; inhibition, % at 10 µM; non-induced KCNK9-HEK293, FluxOR thallium flux; actives 40% (n = 4,900); AID 492997; shares compounds with KCNK9 block;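 active means thallium signal drop beyond 5 SD of the untreated control mean, on both duplicate plates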;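 further: plate controls were buffer only IC0 wells for no effect and SID17386958 at its maximal inhibitory level for full effect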
KCNK3 inh conf: confirmation of human KCNK3 two-pore domain potassium channel inhibitors | ratio percent of control, % at 10 µM | actives 99% (n = 2,400) | shares compounds with KCNK3 inh | CHO-KCNK3 thallium flux, FluxOR fluorescence; 0% buffer, 100% carvedilol maximal block;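 active means ratio percent of control, averaged over triplicates, above buffer control mean plus 5 SD, cut at about 64% in these data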;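 further: ratio is the fluorescence rise from min to max over baseline after thallium stimulus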
KCNK3 noninduced: KCNK3 inhibitor counter-screen hit in non-induced cells; actives 40% (n = 2,400); non-induced KCNK3 parental cells, FluxOR thallium flux; hits give low values; shares compounds with KCNK3 inh; thallium flux ratio (lower = more inhibition) at 10 µM; AID 651747;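 active means thallium flux ratio, averaged over three wells, more than 5 SD below the buffer control mean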;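 further: host cells are CHO cells without KCNK3 induction; ratio is peak minus trough fluorescence over baseline then normalized to buffer controls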
Active calls of the source: *; i = inactive; . = not tested or not shown. Compounds with a hit are over-represented: about 3.7% of the library has one in this group of screens.

SMILES | KCNK9 block | hERG protect | KCNQ1 act | Kir21 block | KCNQ1 inh | KCNK3 inh | KCNK9 block conf | Kir2-1 spec | HEK293 Tl ctr | KCNK3 inh conf | KCNK3 noninduced
Cc1ccccc1Sc1c(C#N)c(-c2ccccc2)nn1C | -8.6* | -11 | i | -1.6 | i | -12* | 42%* | i | 50%* | 123* | 0.13*
COc1ccccc1CNS(=O)(=O)c1cc(-c2cc(C)no2)ccc1C(C)C | -11* | -16 | i | -0.43 | 6* | -9.5* | 60%* | i | 38%* | 119* | 0.14*
O=C(COC(=O)c1ccc(O)cc1)Nc1cccc(S(=O)(=O)N2CCCCC2)c1 | i | -16 | i | -0.37 | i | i | . | . | . | . | .
CCCN(/C=N/c1sc2c(c1C#N)CCCCC2)CCC | -19* | -20 | i | -1.5 | i | -11* | 69%* | i | 48%* | 105* | i
O=C(O)c1ccc(N2N=C(c3ccccc3)CC2c2ccccc2)cc1 (stereo not drawn) | i | -12 | i | 0.23 | i | i | . | . | . | . | .
COc1ccc(CN2CCN(CCSc3ccc(C)cc3)CC2)c(OC)c1OC | i | -2 | i | 0.33 | i | i | i | i | i | . | .
COc1cc2cc(CCOC(=O)c3ccc(C(F)(F)F)cc3)oc(=O)c2cc1OC | . | . | . | . | . | i | . | . | . | . | .
COc1ccc(-c2nc(-c3ccc(O)cc3O)cs2)cc1OC | -13* | -31 | i | -1.2 | i | -12* | 50%* | i | i | 124* | i
CN(CC(=O)Nc1cc(Cl)cc(Cl)c1)Cc1cccs1 | -14* | -4 | i | -2.2 | i | -13* | 63%* | i | 44%* | 122* | 0.16*
COC(=O)c1cc(-c2cc(OC)ccc2OC)nc2c1c(=O)n(C)c(=O)n2Cc1ccccc1 | i | -10 | i | 0.78 | i | -11* | i | i | i | 101* | i
Cc1cc(S(=O)(=O)N2CCCC(N(C)CCc3ccccn3)C2)c(C)cc1Cl (stereo not drawn) | i | -17 | i | -4.2 | i | i | i | i | i | . | .
CCCN(CC(=O)Nc1cccc(Br)c1)CC(=O)Nc1ccc(F)c(F)c1F | -15* | -4 | i | 1.6 | i | i | 72%* | i | 50%* | . | .
CN1CCN(C(=S)NC(=O)c2cccc([N+](=O)[O-])c2)CC1 | i | -4 | i | -0.69 | i | i | . | . | . | . | .
Clc1ccc(CSc2nnc(-c3sccc3-n3cccc3)o2)cc1 | -14* | -18 | i | -2.5 | 6* | -9.2* | 50%* | i | i | 101* | i
Cc1ccc(S(=O)(=O)N(C)C)cc1NC(=O)c1cc(C(C)(C)C)nn1Cc1ccccc1 | -16* | -5 | i | -0.96 | i | -12* | 40%* | i | 33%* | 128* | 0.14*
N/C(Cc1ccc([N+](=O)[O-])cc1)=N\OC(=O)C(c1ccccc1)c1ccccc1 | -10* | -5 | i | 0.87 | i | -9.6* | 34%* | i | 40%* | 126* | i
O=C(Nc1cccc(-c2nnc(-c3ccco3)o2)c1)C(c1ccccc1)c1ccccc1 | -20* | -15 | i | -1.8 | 10* | -13* | 72%* | i | 30%* | 135* | 0.11*
CCN(CC)C(=O)CSc1nc2sc3c(c2c(=O)n1-c1ccc(C)cc1)CC(C)(C)SC3 | i | -7 | i | 1 | i | -17* | i | i | 26%* | 121* | 0.14*
COc1cc(C(=O)NC(=S)Nc2ccccc2N2CCCC2)cc(OC)c1OC | i | -11 | i | -0.27 | i | i | i | i | i | . | .
Cc1cc(C=O)c(C)n1-c1ccc(NC2CCCC2)c([N+](=O)[O-])c1 | -17* | -9 | i | 0.74 | 6* | -9.1* | 60%* | i | 37%* | 122* | i
COc1ccccc1NC(=O)c1nc(S(=O)(=O)Cc2ccccc2)ncc1Cl | i | -8 | i | 0.09 | i | i | . | . | . | . | .
COc1ccc(-c2ccc(/C=N/N3C(=O)C4C5C=CC(C6CC56)C4C3=O)o2)c([N+](=O)[O-])c1 (stereo not drawn) | i | -16 | i | 1.4 | i | i | . | . | . | . | .
CCCNC(=O)C12CCC(C)(c3nc4cc(C)c(C)cc4nc31)C2(C)C (stereo not drawn) | i | -8 | i | 0.04 | i | i | i | i | i | . | .
COc1ccc(C2c3[nH]c4ccccc4c3CCN2Cc2ccoc2)c(F)c1 (stereo not drawn) | i | -33 | i | -0.41 | i | i | i | i | i | . | .
CC1(C)CC(=O)C2=C(C1)N1C(=C(C#N)C2c2ccccc2Cl)N=C(N)c2ccccc21 (stereo not drawn) | -15* | -10 | i | -0.11 | i | -13* | 42%* | i | 44%* | 90* | i
SMILES | KCNK9 block | hERG protect | KCNQ1 act | Kir21 block | KCNQ1 inh | KCNK3 inh | KCNK9 block conf | Kir2-1 spec | HEK293 Tl ctr | KCNK3 inh conf | KCNK3 noninduced
CCOC(=O)C1CCN(C(=O)COc2cc(C)c(Br)cc2C)CC1 | i | -8 | i | 0.92 | i | -11* | i | i | i | 78* | i
CN(C)c1ccc(C(CNC(=O)c2ccccc2)c2c[nH]c3ccccc23)cc1 (stereo not drawn) | -13* | -14 | i | 0.03 | i | -9.2* | 54%* | i | 27%* | 101* | 0.14*
c1ccc2c(c1)ncn2CCCOc1ccc2c(c1)CCC2 | i | -23 | i | -0.05 | i | i | i | i | i | . | .
CCOc1ccc2oc(C(=O)Nc3cc(C)ccn3)c(C)c2c1 | i | -12 | i | 0.87 | i | i | . | . | . | . | .
O=C(O)CCn1c(SCc2ccccc2)nc2ccccc21 | i | -3 | i | 0.68 | i | i | . | . | . | . | .
O=C(NCC1CC1)C1(C(F)(F)F)CC(CCc2ccccc2)CCCO1 (stereo not drawn) | i | -8 | i | 1.1 | i | i | i | i | i | . | .

Assay outcomes: PubChem BioAssay, Johns Hopkins Ion Channel Center
